How the values were obtained:
[1] = target: T1, Multidrug efflux pump subunit AcrB (Escherichia coli (strain K12)) (UniProt P31224); assay: Inhibition of AcrB in Escherichia coli BW25113 assessed as potentiation of tetraphenylphosphonium induced antibacterial activity by measuring tetraphenylphosphonium MIC at 32 ug/ml measured after 18 hrs by checkerboard titration method (reference value: 1024 ug/ml); details: dose 32.0 µg/ml
T1 sequence (whole entry): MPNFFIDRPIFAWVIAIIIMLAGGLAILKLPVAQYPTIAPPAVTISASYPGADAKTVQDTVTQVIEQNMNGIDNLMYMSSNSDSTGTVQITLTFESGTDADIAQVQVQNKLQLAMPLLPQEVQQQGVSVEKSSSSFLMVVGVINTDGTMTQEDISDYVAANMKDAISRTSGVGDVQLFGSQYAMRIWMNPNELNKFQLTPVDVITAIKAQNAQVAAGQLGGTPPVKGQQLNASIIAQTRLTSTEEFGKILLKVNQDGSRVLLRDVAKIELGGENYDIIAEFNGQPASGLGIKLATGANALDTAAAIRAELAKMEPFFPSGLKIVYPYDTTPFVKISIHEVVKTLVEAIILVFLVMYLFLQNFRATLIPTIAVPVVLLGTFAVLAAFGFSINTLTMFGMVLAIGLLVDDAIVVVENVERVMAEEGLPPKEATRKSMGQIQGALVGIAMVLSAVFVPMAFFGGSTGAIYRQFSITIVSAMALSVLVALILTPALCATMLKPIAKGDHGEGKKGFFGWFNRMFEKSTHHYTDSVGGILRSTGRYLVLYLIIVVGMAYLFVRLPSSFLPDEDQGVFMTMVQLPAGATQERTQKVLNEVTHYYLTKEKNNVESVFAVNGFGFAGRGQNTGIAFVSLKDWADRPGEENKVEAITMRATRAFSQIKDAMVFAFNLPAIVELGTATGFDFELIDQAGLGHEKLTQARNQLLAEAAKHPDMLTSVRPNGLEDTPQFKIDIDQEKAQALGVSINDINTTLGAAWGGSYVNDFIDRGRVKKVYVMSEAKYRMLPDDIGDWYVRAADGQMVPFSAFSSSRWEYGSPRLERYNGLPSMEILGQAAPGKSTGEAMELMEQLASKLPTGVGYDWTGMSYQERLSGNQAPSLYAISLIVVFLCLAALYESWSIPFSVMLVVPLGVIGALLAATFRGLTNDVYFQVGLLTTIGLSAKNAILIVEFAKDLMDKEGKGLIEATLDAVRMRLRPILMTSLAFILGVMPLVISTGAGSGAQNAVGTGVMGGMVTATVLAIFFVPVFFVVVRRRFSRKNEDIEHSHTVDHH

[2] = target: T1, Multidrug efflux pump subunit AcrB (Escherichia coli (strain K12)); assay: Inhibition of AcrB in Escherichia coli BW25113 assessed as potentiation of levofloxacin induced antibacterial activity by measuring levofloxacin MIC at 128 ug/ml measured after 18 hrs by checkerboard titration method (reference value: 0.06 ug/ml); details: dose 128.0 µg/ml
[3] = target: T1, Multidrug efflux pump subunit AcrB (Escherichia coli (strain K12)); assay: Inhibition of AcrB in Escherichia coli BW25113 assessed as potentiation of tetraphenylphosphonium induced antibacterial activity by measuring tetraphenylphosphonium MIC at 64 ug/ml measured after 18 hrs by checkerboard titration method (reference value: 1024 ug/ml); details: dose 64.0 µg/ml
[4] = target: T1, Multidrug efflux pump subunit AcrB (Escherichia coli (strain K12)); assay: Inhibition of AcrB in Escherichia coli BW25113 assessed as potentiation of chloramphenicol induced antibacterial activity by measuring chloramphenicol MIC at 64 ug/ml measured after 18 hrs by checkerboard titration method (reference value: 8 ug/ml); details: dose 64.0 µg/ml
[5] = target: T1, Multidrug efflux pump subunit AcrB (Escherichia coli (strain K12)); assay: Inhibition of AcrB in Escherichia coli BW25113 assessed as potentiation of rifampicin induced antibacterial activity by measuring rifampicin MIC at 128 ug/ml measured after 18 hrs by checkerboard titration method (reference value: 16 ug/ml); details: dose 128.0 µg/ml
[6] = Growth inhibition of Escherichia coli harboring AcrB deletion mutant at 64 ug/ml after 18 hrs by broth microdilution assay; details: dose 64 µg/ml
In short: (§1)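 MIC determined by 96-well broth microdilution in E. coli BW25113 expressing AcrB ((+)AcrB) and an isogenic acrB-deleted strain ((-)AcrB). Used to set the compound concentrations for synergy testing that produce no direct antibacterial effect.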

[7] = target: T1, Multidrug efflux pump subunit AcrB (Escherichia coli (strain K12)); assay: Inhibition of AcrB in Escherichia coli BW25113 assessed as potentiation of erythromycin induced antibacterial activity by measuring erythromycin MIC at 32 ug/ml measured after 18 hrs by checkerboard titration method (reference value: 64 ug/ml); details: dose 32.0 µg/ml
[8] = target: T1, Multidrug efflux pump subunit AcrB (Escherichia coli (strain K12)); assay: Inhibition of AcrB in Escherichia coli BW25113 assessed as potentiation of rifampicin induced antibacterial activity by measuring rifampicin MIC at 64 ug/ml measured after 18 hrs by checkerboard titration method (reference value: 16 ug/ml); details: dose 64.0 µg/ml
[9] = target: T1, Multidrug efflux pump subunit AcrB (Escherichia coli (strain K12)); assay: Inhibition of AcrB in Escherichia coli BW25113 assessed as potentiation of erythromycin induced antibacterial activity by measuring erythromycin MIC at 16 ug/ml measured after 18 hrs by checkerboard titration method (reference value: 64 ug/ml); details: dose 16.0 µg/ml
[10] = target: T1, Multidrug efflux pump subunit AcrB (Escherichia coli (strain K12)); assay: Inhibition of AcrB in Escherichia coli BW25113 assessed as potentiation of rifampicin induced antibacterial activity by measuring rifampicin MIC at 16 ug/ml measured after 18 hrs by checkerboard titration method (reference value: 16 ug/ml); details: dose 16.0 µg/ml
[11] = target: T1, Multidrug efflux pump subunit AcrB (Escherichia coli (strain K12)); assay: Inhibition of AcrB in Escherichia coli BW25113 assessed as potentiation of erythromycin induced antibacterial activity by measuring erythromycin MIC at 128 ug/ml measured after 18 hrs by checkerboard titration method (reference value: 64 ug/ml); details: dose 128.0 µg/ml
[12] = Growth inhibition of Escherichia coli BW25113 expressing AcrB at 512 ug/ml after 18 hrs by broth microdilution assay; details: dose 512 µg/ml; in short: as §1
[13] = target: T1, Multidrug efflux pump subunit AcrB (Escherichia coli (strain K12)); assay: Inhibition of AcrB in Escherichia coli BW25113 assessed as potentiation of chloramphenicol induced antibacterial activity by measuring chloramphenicol MIC at 16 ug/ml measured after 18 hrs by checkerboard titration method (reference value: 8 ug/ml); details: dose 16.0 µg/ml
[14] = target: T1, Multidrug efflux pump subunit AcrB (Escherichia coli (strain K12)); assay: Inhibition of AcrB in Escherichia coli BW25113 assessed as potentiation of erythromycin induced antibacterial activity by measuring erythromycin MIC at 64 ug/ml measured after 18 hrs by checkerboard titration method (reference value: 64 ug/ml); details: dose 64.0 µg/ml
[15] = target: T1, Multidrug efflux pump subunit AcrB (Escherichia coli (strain K12)); assay: Inhibition of AcrB in Escherichia coli BW25113 assessed as potentiation of chloramphenicol induced antibacterial activity by measuring chloramphenicol MIC at 128 ug/ml measured after 18 hrs by checkerboard titration method (reference value: 8 ug/ml); details: dose 128.0 µg/ml
[16] = target: T1, Multidrug efflux pump subunit AcrB (Escherichia coli (strain K12)); assay: Inhibition of AcrB in Escherichia coli BW25113 assessed as potentiation of tetraphenylphosphonium induced antibacterial activity by measuring tetraphenylphosphonium MIC at 128 ug/ml measured after 18 hrs by checkerboard titration method (reference value: 1024 ug/ml); details: dose 128.0 µg/ml

Structure (SMILES) | MIC [1] [µg/mL] | MIC [2] [µg/mL] | MIC [3] [µg/mL] | MIC [4] [µg/mL] | MIC [5] [µg/mL] | growth inhibition (GI) [6] | MIC [7] [µg/mL] | MIC [8] [µg/mL] | MIC [9] [µg/mL] | MIC [10] [µg/mL] | MIC [11] [µg/mL] | growth inhibition (GI) [12] | MIC [13] [µg/mL] | MIC [14] [µg/mL] | MIC [15] [µg/mL] | MIC [16] [µg/mL]
Oc1ccc(CCCCc2ccc(O)c(O)c2)cc1O | 1020 | 0.06 | 512 | 8 | 16 | Non-Toxic | 64 | 16 | 64 | 16 | 32 | Non-Toxic | 8 | 64 | 8 | 512
Oc1ccc(CCCCc2cc(O)c(O)c(O)c2)cc1O | 512 | 0.06 | 512 | 8 | 16 | Non-Toxic | 64 | 16 | 64 | 16 | 32 | Non-Toxic | 8 | 32 | 8 | 256
C[C@H](Cc1ccc(O)c(O)c1)[C@@H](C)Cc1ccc(O)c(O)c1 [MASOPROCOL] | 1020 | 0.03 | 1020 | 8 | 16 |  | 64 | 16 |  |  | 64 |  |  | 64 | 4 | 128
Oc1ccc(CCCCc2ccc(Br)cc2)cc1O | 1020 | 0.06 | 512 | 8 | 16 | Non-Toxic | 64 | 16 | 64 | 16 | 64 | Non-Toxic | 8 | 64 | 8 | 512
Oc1ccc(CCCCCCCc2ccc(O)c(O)c2)cc1O | 512 | 0.06 | 512 | 8 | 16 | Non-Toxic | 64 | 16 | 64 | 16 | 64 | Non-Toxic | 8 | 64 | 8 | 512
O=C(NCCc1ccc(O)c(O)c1)c1ccccc1O | 1020 | 0.03 | 512 | 8 | 16 | Non-Toxic | 64 | 16 | 64 | 16 | 64 | Non-Toxic | 8 | 64 | 4 | 512
